Results taken from PubChem BioAssay AID504383 (The Scripps Research Institute Molecular Screening Center, 2011).
Hit rate of the full screen: of about 2,500 compounds, about 1,200 (48%) were called active.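 How the source made its calls: active means mean activation above the low control average plus 3 SD, as set in the primary screen (cut at about 12% in these data); inactive means the rest.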 So high a share suggests a set chosen from earlier hits. Some of the results follow.

Each molecule was assayed against Troponin I, cardiac muscle (Homo sapiens) + Troponin T, cardiac muscle (Homo sapiens) + Troponin C, slow skeletal and cardiac muscles (Homo sapiens) (UniProt P19429+P45379+P63316) (assay: cardiac RTF calcium sensitivity activators, confirmation, biochemical, IANBD-TnC fluorescence, triplicate (AID 504383;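 further: 0% = DMSO at 0.472 mM calcium and 100% = DMSO at 2.9 mM calcium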)). Settings: IANBD-labeled cardiac RTF, Ca2+ sensitivity fluorescence; at 7.2 µM; active compounds read high; scaled from EC20 to saturating calcium; tested at EC20 calcium, 0.472 mM.
Procedure, shortened: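 Material: labelled regulated thin filaments; Reagent: 0.472 mM calcium; Incubation: 15 min compound incubation with filaments at 25 °C; Detection: filament fluorescence intensity; Evaluation: fluorescence increase normalised to calcium controls; Benchmarks: low control EC20 calcium, high control EC100 calcium.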

Structure (SMILES) | activation
CCC1(c2ccccc2)NC(=O)N(CC(=O)Nc2ccc(OC)nc2)C1=O (stereo not drawn) | 11% (inactive)
CCSC1=N/C(=C\C=C2/Oc3ccccc3N2CC)C(=O)S1 | 31.9% (active)
Cc1ccc(-c2nc(N)sc2CC(=O)OCC(=O)NCCC(C)C)cc1 | 10.3% (inactive)
CN(C)NC(=S)Nc1ccc(S(=O)(=O)N2CCCCC2)cc1 | 19.8% (active)
O=C(Nc1ccc(Cl)cn1)C1COc2ccccc2O1 (stereo not drawn) | 54.7% (active)
COc1ccc(N2C(=O)[C@@H]3[C@H](C2=O)[C@H](C(C)=O)N2c4ccccc4C=C[C@@H]32)cc1 | 9.39% (inactive)
N#Cc1cccc(NC(=O)CSc2ccc3c4c(cccc24)C(=O)c2ccccc2-3)c1 | 15.7% (active)
CCC(C)(C)n1nnnc1C(c1ccc(C)cc1)N1CCN(C(=O)c2ccco2)CC1 (stereo not drawn) | 4.34% (inactive)
NC(=O)c1c(NC(=O)C2COc3ccccc3O2)sc2c1CCN(Cc1ccccc1)C2 (stereo not drawn) | 5.35% (inactive)
C[C@H](CO)N1C[C@H](C)[C@@H](CN(C)Cc2ccc(Oc3ccccc3)cc2)Oc2c(NC(=O)C3CC3)cccc2C1=O | 47.7% (active)
CCOC(=O)c1c(NC(=O)CSc2nc3cc(Cl)ccc3c(=O)n2Cc2ccco2)sc(C(=O)N(C)C)c1C | 9.02% (inactive)
O=C1CSC(=S)N1c1ccc(O)cc1 | 4.53% (inactive)
COc1ccc(NC(=O)C(c2ccc(C)cc2)N(C)C(=O)Cc2cccs2)cc1 (stereo not drawn) | 6.31% (inactive)
Cc1cc(C)n(NC(=S)NC2CCCCC2)c(=O)c1C#N | 7.29% (inactive)
O=C(CSc1nncc2ccccc12)Nc1ccc(F)cc1 | 170% (active)
C/C(=N\Nc1nccnc1Cl)c1ccc(Cl)c(Cl)c1 | 5.84% (inactive)
O=S(=O)(Nc1nc2ccccc2nc1N1CCN(c2ccccn2)CC1)c1ccc(Cl)cc1 | 0.27% (inactive)
CCOC(=O)C1(Cc2cccc(OC)c2)CCCN(Cc2nccn2CC)C1 (stereo not drawn) | 6.61% (inactive)
Cc1ccc(S(=O)(=O)N2CCN(c3ncccn3)CC2)cc1C | 4.74% (inactive)
CCc1ccc(NC(=O)C2CCN(S(=O)(=O)c3ccc4[nH]c(=O)ccc4c3)CC2)cc1 | 12.1% (active)
O=C1/C(=C/c2ccc(Br)cc2)Oc2cc(O)ccc21 | 58.7% (active)

Structure (SMILES) | activation
O=C(c1c[nH]c(C(=O)C(Cl)(Cl)Cl)c1)c1c(F)cccc1F | 3920% (active)
O=C1NCCCCC1NS(=O)(=O)c1cccc(C(F)(F)F)c1 (stereo not drawn) | 7.86% (inactive)
Nc1ccc2c3c(cccc13)-c1ccccc1-2 | 10% (inactive)
COc1ccc(/C=C2/SC(c3ccc(C)cc3)=NC2=O)cc1OC | 34.6% (active)
CCn1cc(/C=C/C(=O)Nc2c(C)nn(Cc3ccccc3C)c2C)cn1 | 7.35% (inactive)
COc1cc(CCCN2C(=S)NC[C@@H]2CC2CCCCC2)cc(OC)c1OC | 88.2% (active)
Cn1nc(NC(=O)C2CCC2C(=O)O)c2c(F)cccc21 (stereo not drawn) | 52.9% (active)
O=C(Oc1cc2oc(=O)c3c(c2cc1Cl)CCCC3)c1cccs1 | 1.37% (inactive)
N#C/C(=C(/O)COC(=O)COc1ccc(Cl)cc1)c1nc2ccccc2[nH]1 | 13.2% (active)
COc1ccc(-c2nn(CCC(=O)O)cc2/C=C2\SC(N)=NC2=O)cc1 | 8.42% (inactive)
COc1ccc(/C=C2\SC(=S)N(CCCC(=O)Nc3ccccc3C(=O)O)C2=O)cc1OC | 28.5% (active)
O=C(/C=C/c1nc2ccccc2s1)N1CCCCCC1 | 35% (active)
O=C1S/C(=C\c2ccc(N3CCOCC3)o2)C(=O)N1c1ccccc1 | 62.9% (active)
COc1ccccc1NC(=O)/C=C/C(=O)O | 9.02% (inactive)
CC(=O)Nc1sc2c(c1-c1nc3ccccc3s1)CN(C(C)C)CC2 | 3.29% (inactive)
N#C/C(=C\c1c[nH]c2ccccc12)C(=O)Nc1ncc(Cc2ccc(Cl)cc2Cl)s1 | 30.3% (active)
CCOC(=O)C(=O)Nc1nnc(COc2ccccc2)s1 | 9.76% (inactive)
O=C(NCc1cccc(C(F)(F)F)c1)c1cccc(S(=O)(=O)NCc2ccccc2)c1 | 7.34% (inactive)
Cc1ccc(C2C(C#N)=C(N)SC(N)=C2C#N)cc1 | 9.26% (inactive)
CCOC(=O)C1=C(C)N=c2s/c(=C/c3ccc(OCC(=O)O)c(OC)c3)c(=O)n2C1c1ccc(Cl)cc1 (stereo not drawn) | 16.8% (active)
COC(=O)[C@H](C)NC(=O)c1cc2c(cn1)[nH]c1ccccc12 | 10.7% (inactive)

Structure (SMILES) | activation
CCCN1C(=O)c2ccccc2NC1c1ccc(O)c(OCC)c1 (stereo not drawn) | 14.5% (active)
Cc1ccc[n+](-c2nc([O-])sc2C=O)c1 | 64.2% (active)
COc1ccc(CN(Cc2cccn2C)S(=O)(=O)c2ccccc2)cc1 | 9.11% (inactive)
O=[N+]([O-])c1ccc(/C=C/C2=NN(c3ccccc3)C(c3ccco3)C2)cc1 (stereo not drawn) | 31.7% (active)
Cc1oc(-c2ccccc2Cl)nc1CSc1nc2c(c(=O)[nH]1)CCC2 | 6.98% (inactive)
CC(C)NC(=O)/C(C#N)=C\c1ccc(N(C)C)o1 | 215% (active)
O=C(NCc1csc2ccccc12)Nc1cc(Cl)cc(Cl)c1 | 7.6% (inactive)
CCC(Oc1cc(Cl)ccc1Cl)C(=O)NNC(=O)CCC(=O)O (stereo not drawn) | 12.2% (active)
Cn1c(/C(C#N)=C(\O)CN2CCN(Cc3ccccc3)CC2)nc2ccccc21 | 7.65% (inactive)
C=CCN1C(=O)[C@@H]2Cc3c([nH]c4ccccc34)C(c3ccc(O)cc3)N2C1=S (stereo partly drawn) | 4.94% (inactive)
CCC12OC(=N)C(C#N)(C1C)C(C#N)(C#N)C(c1ccccc1)O2 (stereo not drawn) | 2.9% (inactive)
C=C1CCN(C(CC(C)C)C(=O)OC)S(=O)(=O)c2ccccc21 (stereo not drawn) | 4.69% (inactive)
Cc1ccc(C)c(NC(=O)COC(=O)Cc2ccsc2)c1 | 12.3% (active)
CCN1CCN(Cc2c(O)ccc3c2O/C(=C\c2ccccc2)C3=O)CC1 | 17.9% (active)
CN(C)c1ccc(/C=C/c2ccc3ccccc3n2)cc1 | 14.9% (active)
COc1ccc(/C(O)=C2\C(=O)C(=O)N(Cc3ccco3)C2c2cc(OC)ccc2OC)cc1 (stereo not drawn) | 10.9% (inactive)
Cn1cc(/C=C2\SC(=S)N(NC(=O)c3ccccc3)C2=O)c2ccccc21 | 40.9% (active)
COc1ccc(S(=O)(=O)N2CCC(C(=O)NC(C)CCc3ccccc3)CC2)cc1 (stereo not drawn) | 11.2% (inactive)
CN(C)c1ccc(/C=C/c2cc[n+](C)c3ccccc23)cc1 | 6.25% (inactive)
Cc1cnc(C(=O)Nc2nnc(SCc3c(Cl)cccc3Cl)s2)cn1 | 15% (active)
COCCn1c(C)cc(C(=O)COC(=O)c2ccc(Cl)c(S(N)(=O)=O)c2)c1C | 13% (active)
